Laboratory results: ChEMBL document CHEMBL1781999, “Lead optimization of aryl and aralkyl amine-based triazolopyrimidine inhibitors of Plasmodium falciparum dihydroorotate dehydrogenase with antimalarial activity in mice” (J Med Chem, 2011)
Converted amounts (≈) assume the structure as drawn.

Tests used:
Plasma = test: (§1) Plasma protein binding in human by albumin chromatographic method; assay type: ADME, cell-free
[1] = Antimalarial activity against Plasmodium berghei ANKA NK65 infected in po dosed Swiss Webster mouse assessed as reduction of parasitemia level administered qd for 4 days measured 24 hrs after last dose by light microscopic analysis; assay type: functional
[2] = Antimalarial activity against Plasmodium berghei ANKA NK65 infected in Swiss Webster mouse assessed as reduction of parasitemia level at 2 mg/kg, po qd administered for 4 days measured 24 hrs after last dose by light microscopic analysis; assay type: functional; parameters: scale not given: the % may be the effect or the level left
Outline: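 Female Swiss Webster mice, 8-10 weeks old (20-22 g), infected intraperitoneally with 2 × 10^7 P. berghei NK65 ANKA-infected erythrocytes. Oral doses in CMC vehicle (200 μL), first given 3 h post-infection, then at 24, 48 and 72 h. Parasitemia followed daily from 24 h by light microscopy at 1000× oil immersion, counting ≥10 fields of >100 erythrocytes. Mice losing ≥20% body weight were euthanized.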

Plasmodium falciparum = test: Antimalarial activity against Plasmodium falciparum 3D7 infected in human A positive erythrocytes by [3H]hypoxanthine uptake assay in presence of serum in medium; assay type: functional, organism-based
Outline: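 Growth read by [3H]-hypoxanthine uptake. Each concentration run in quadruplicate and fitted to a four-parameter variable-slope log[I]-response model for 50% growth inhibition.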

[3] = Partition coefficient, log D of the compound at pH 7.4 by UV-HPLC analysis; conditions: octanol/water
[4] = Aqueous solubility of the compound in phosphate buffer at pH 6.5; assay type: physicochemical
Outline: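 Non-equilibrium solubility. Concentrated DMSO stocks were diluted into pH 6.5 phosphate buffer (final DMSO 1% v/v) and precipitation was monitored by nephelometry. Solubility is given as the concentration range just before a turbidity signal rose above background.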

[5] = as §1; assay type: ADME, cell-free; conditions: read-out: PPB (converted)
Liver microsomes = test: (§2) Intrinsic clearance in human liver microsome assessed per mg of protein at 1 uM after 60 mins by LC-MS analysis; assay type: ADME; conditions: microsomes, 1 h, 1 µM
Outline: (§3)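 Microsomal stability. Compound at 1 μM with liver microsomes (0.4 mg/mL protein) in 0.1 M phosphate pH 7.4 at 37 °C. Started with an NADPH-regenerating system plus MgCl2; controls lacked NADPH. Quenched with cold acetonitrile at time points up to 60 min. Parent loss measured by LC-MS and fitted to exponential decay to give CLint.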

Liver = test: Intrinsic clearance in mouse liver microsome assessed per mg of protein at 1 uM after 60 mins by LC-MS analysis; assay type: ADME; conditions: microsomes, 1 h; outline: as §3
Mus musculus [6] = test: Cmax in Swiss mouse at 20 mg/kg, po measured after 24 hrs by LC-MS analysis; assay type: ADME, organism-based; parameters: dose 20 mg/kg, route oral; conditions: in vivo
Outline: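 Non-fasted male Swiss outbred mice given a single oral gavage dose in 0.5% w/v sodium carboxymethylcellulose, 0.5% v/v benzyl alcohol, 0.4% v/v Tween 80. One mouse per time point, cardiac blood under isoflurane, sampling to 24 h. Plasma stabilized, acetonitrile-precipitated, quantified by LC-MS against blank-plasma standards; Cmax read from concentration-time profile.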

Mus musculus [7] = test: Toxicity in Swiss mouse assessed as adverse effect at 20 mg/kg, po measured after 24 hrs; assay type: organism-based; parameters: dose 20 mg/kg, route oral; conditions: in vivo
[8] = Inhibition of His6-tagged recombinant Plasmodium berghei dihydroorotate dehydrogenase expressed in Escherichia coli using L-dihydroorotate as substrate after 5 to 10 mins by DCIP dye-based assay
[9] = molecular target: T1, Dihydroorotate dehydrogenase (Plasmodium falciparum, UniProt Q54A96); test: Inhibition of His6-tagged recombinant Plasmodium falciparum dihydroorotate dehydrogenase expressed in Escherichia coli using L-dihydroorotate as substrate after 5 to 10 mins by DCIP dye-based assay
T1 sequence (Q54A96 whole entry): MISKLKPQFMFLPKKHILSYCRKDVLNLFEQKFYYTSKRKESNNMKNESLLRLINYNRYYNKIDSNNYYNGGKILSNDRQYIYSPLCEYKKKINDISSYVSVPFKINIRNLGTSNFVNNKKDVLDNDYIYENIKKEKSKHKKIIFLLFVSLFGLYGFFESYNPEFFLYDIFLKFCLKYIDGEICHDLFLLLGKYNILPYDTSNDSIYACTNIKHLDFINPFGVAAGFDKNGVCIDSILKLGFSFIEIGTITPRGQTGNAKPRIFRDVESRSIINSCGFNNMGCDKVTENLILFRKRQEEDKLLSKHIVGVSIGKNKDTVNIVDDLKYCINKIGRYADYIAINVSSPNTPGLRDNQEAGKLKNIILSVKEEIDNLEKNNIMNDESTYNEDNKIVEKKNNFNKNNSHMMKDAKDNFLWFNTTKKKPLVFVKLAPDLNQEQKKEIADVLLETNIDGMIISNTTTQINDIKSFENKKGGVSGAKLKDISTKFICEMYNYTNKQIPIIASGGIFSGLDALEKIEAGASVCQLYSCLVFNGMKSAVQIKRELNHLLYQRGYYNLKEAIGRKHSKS

[10] = Inhibition of His6-tagged recombinant Plasmodium berghei dihydroorotate dehydrogenase expressed in Escherichia coli using L-dihydroorotate as substrate after 10 to 15 mins by DCIP dye-based assay; conditions: in the assay text read “5 to 10 mins” for “10 to 15 mins”
Outline: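 Truncated soluble enzyme lacking the N-terminal membrane domain. Final concentrations: 0.2 mM L-dihydroorotate, 0.02 mM CoQD, 0.12 mM DCIP. Reaction started with 10 nM enzyme and read at 600 nm for 5–10 min at 20 °C. Inhibitor 0.01–100 μM in 3-fold steps, in triplicate. IC50 from a three-parameter fit of vi/vo from initial rates.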

Mus musculus [11] = test: Time duration above 1 uM plasma concentration in Swiss mouse at 20 mg/kg, po; assay type: ADME, organism-based; parameters: dose 20 mg/kg, route oral; conditions: in vivo
Outline: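 Non-fasted male Swiss outbred mice given a single gavage dose in suspension (0.5% Na-CMC, 0.5% benzyl alcohol, 0.4% Tween 80). One mouse per time point; blood taken by cardiac puncture under isoflurane into stabilizer over 24 h. Plasma measured by LC-MS; time above 1 μM read directly from the concentration-time profile.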

[12] = as §2; assay type: ADME, microsomes; conditions: liver microsomes; outline: as §3
[13] = molecular target: Dihydroorotate dehydrogenase (quinone), mitochondrial (Homo sapiens, UniProt Q02127); test: Inhibition of His6-tagged recombinant human dihydroorotate dehydrogenase expressed in Escherichia coli using L-dihydroorotate as substrate after 5 to 10 mins by DCIP dye-based assay
Sequence of Dihydroorotate dehydrogenase (quinone), mitochondrial (Q02127 whole entry): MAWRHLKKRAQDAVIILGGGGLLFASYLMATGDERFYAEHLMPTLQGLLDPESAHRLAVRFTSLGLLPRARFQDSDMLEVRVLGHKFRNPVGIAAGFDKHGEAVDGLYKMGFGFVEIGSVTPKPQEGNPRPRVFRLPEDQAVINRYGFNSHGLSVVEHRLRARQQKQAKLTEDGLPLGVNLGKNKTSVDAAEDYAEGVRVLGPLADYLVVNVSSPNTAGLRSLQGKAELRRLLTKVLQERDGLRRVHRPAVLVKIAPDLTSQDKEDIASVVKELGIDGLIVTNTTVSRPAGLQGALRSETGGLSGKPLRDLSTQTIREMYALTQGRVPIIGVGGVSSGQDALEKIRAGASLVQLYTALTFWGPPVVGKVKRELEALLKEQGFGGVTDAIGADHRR

[14] = phosphate buffer, read-out: solubility

CCN(CC)CCCC(C)Nc1ccnc2cc(Cl)ccc12 (stereo not given) [CHLOROQUINE]
PPB (Plasma): 87% | ED50 [1]: 1.8 mg/kg | Activity [2]: 50%

Cc1cc(Nc2ccc(C(C)(C)C)c(F)c2)n2ncnc2n1
EC50 (Plasmodium falciparum): 97 nM | logD [3]: 3.5 | solubility ([4]; buffer): < 2.7 µM | fraction unbound [5]: 0.036 | CL (Liver microsomes): 32 µL/min/mg | CL (Liver): 68 µL/min/mg | Cmax (Mus musculus [6]): 250 nM | Activity (Mus musculus [7]): Non-toxic | IC50 [8]: 110 nM | IC50 [9]: 35 nM

Cc1cc(NC2CCc3ccccc3C2)n2ncnc2n1 (stereo not given)
IC50 [10]: 2300 nM | EC50 (Plasmodium falciparum): 1800 nM | logD [3]: 2.9 | solubility ([4]; buffer): > 358 µM | CL (Liver microsomes): < 5 µL/min/mg | CL (Liver): 35 µL/min/mg | Cmax (Mus musculus [6]): 7800 nM | Time (Mus musculus [11]): 6 h | Activity (Mus musculus [7]): Non-toxic | IC50 [9]: 540 nM

OC(c1cc(C(F)(F)F)nc2c(C(F)(F)F)cccc12)C1CCCCN1 (stereo not given) [MEFLOQUINE]
ED50 [1]: 3.8 mg/kg

C[C@H]1[C@H](OC(=O)CCC(=O)O)O[C@@H]2O[C@@]3(C)CC[C@H]4[C@H](C)CC[C@@H]1[C@@]24OO3 [ARTESUNATE]
ED50 [1]: 5.9 mg/kg

Cc1cc(Nc2ccc(C(F)(F)F)cc2)n2ncnc2n1
logD [3]: 2.5 | solubility [4, 14]: 21 µM (≈ 6.16 µg/mL) | fraction unbound [5]: 0.131 | microsomal CLint at 1 µM [12]: 8 µL/min/mg

Cc1cc(Nc2ccc(C(C)C)cc2)n2ncnc2n1
IC50 [10]: 880 nM | EC50 (Plasmodium falciparum): 780 nM | logD [3]: 3 | solubility [4, 14]: 47 µM (≈ 12.6 µg/mL) | fraction unbound [5]: 0.087 | CL (Liver microsomes): 30 µL/min/mg | CL (Liver): 241 µL/min/mg | Cmax (Mus musculus [6]): 800 nM | Activity (Mus musculus [7]): Non-toxic | IC50 [13]: > 100000 nM | IC50 [9]: 220 nM

Cc1cc(NC2Cc3ccccc3C2)n2ncnc2n1
IC50 [10]: 2400 nM | EC50 (Plasmodium falciparum): 400 nM | logD [3]: 2.5 | solubility [4, 14]: 188 µM (≈ 49.9 µg/mL) | fraction unbound [5]: 0.239 | CL (Liver microsomes): < 5 µL/min/mg | CL (Liver): 32 µL/min/mg | Cmax (Mus musculus [6]): 500 nM | Activity (Mus musculus [7]): Non-toxic | IC50 [9]: 500 nM

Cc1cc(Nc2ccc3c(c2)CCCC3)n2ncnc2n1
IC50 [10]: 190 nM | EC50 (Plasmodium falciparum): 160 nM | logD [3]: 3.4 | solubility [4, 14]: 89 µM (≈ 24.9 µg/mL) | fraction unbound [5]: 0.045 | CL (Liver microsomes): 72 µL/min/mg | CL (Liver): 361 µL/min/mg | Cmax (Mus musculus [6]): 2200 nM | Time (Mus musculus [11]): 1 h | Activity (Mus musculus [7]): Non-toxic | IC50 [13]: > 100000 nM

O=C1C(O)=C([C@H]2CC[C@H](c3ccc(Cl)cc3)CC2)C(=O)c2ccccc21 [ATOVAQUONE]
EC50 (Plasmodium falciparum): 1.5 nM | PPB (Plasma): 87%

Cc1cc(NCCCc2ccccc2)n2ncnc2n1
EC50 (Plasmodium falciparum): 25000 nM | IC50 [8]: > 100000 nM | IC50 [9]: 26000 nM

CCCc1c(C)nc2ncnn2c1Nc1ccc(C)cc1
EC50 (Plasmodium falciparum): > 10000 nM | IC50 [13]: > 100000 nM | IC50 [8]: > 100000 nM | IC50 [9]: > 100000 nM

Cc1cc(Nc2ccc3sccc3c2)n2ncnc2n1
IC50 [10]: 600 nM | EC50 (Plasmodium falciparum): 66 nM | logD [3]: 2.6 | solubility [4, 14]: 22 µM (≈ 6.19 µg/mL) | fraction unbound [5]: 0.102 | CL (Liver microsomes): 64 µL/min/mg | CL (Liver): 162 µL/min/mg | Cmax (Mus musculus [6]): 400 nM | Activity (Mus musculus [7]): Non-toxic | IC50 [9]: 90 nM
